Source: PubChem (Johns Hopkins Ion Channel Center)
The list is not random: actives were taken first. Their share in the collection is about 2.3%.
TRPC6 inhibitor – inhibitors of mouse TRPC6 channel | Q61143 | HEK293-TRPC6, membrane potential dye, ACh-evoked depolarization; hits give low values | B-score at 10 µM | 1.1% of 310,000 active | AID 2553;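 active = B-score under library mean minus 3 SD, initial fluorescence not abnormally high, positive integrated signal ratio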;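 note: B-score derived from integrated fluorescence ratio over the kinetic read; more negative B-score means stronger inhibition of depolarization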
TRPC4 agonist – TRPC4 (mouse) channel activation | Q9QUQ5 | HEK293 TRPC4beta/mu-opioid, Fluo4 calcium fluorescence; hits give high values | B-score at 10 µM | 0.49% of 310,000 active | AID 2237;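 active = B-score above 5 SD of library B-scores, and initial fluorescence ratio not above library mean plus 5 SD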;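 note: positive B-score marks a calcium rise read as TRPC4 activation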
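Assay system: HEK293 stable line with TRPC4beta plus mu-opioid receptor; schedule: 45 min room-temperature Fluo4 loading, 110 s read; technique: kinetic Fluo4 calcium fluorescence; evaluation: integrated baseline-normalised fluorescence ratio, converted to per-well B score; controls: buffer (low) and maximal DAMGO (high)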
TRPC6 activator – activates the mouse TRPC6 cation channel; Q61143; AID 2550; B-score at 10 µM; HEK293-TRPC6 membrane potential dye fluorescence; hits give high values; 0.13% of 310,000 active;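 active = B-score of the integrated fluorescence ratio above library mean plus 3 SD, and starting fluorescence ratio within library mean plus 5 SD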;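 note: higher score means more depolarization so channel activation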
TRPC4 potent – allosterically enhances the mouse TRPC4 cation channel; Q9QUQ5; B-score at 10 µM; HEK293 TRPC4beta/mu-opioid, DAMGO EC20, Fluo-4 Ca2+ flux; hits give high values; 0.42% of 310,000 active;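 active = B-score of calcium response area above 5 SD of library B-scores, with initial fluorescence ratio within 5 SD of library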;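 note: B-score of integrated fluorescence ratio over time as area under calcium response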
TRPC4 block – TRPC4 (mouse) channel inhibition | B-score at 10 µM | AID 2247 | Q9QUQ5 | HEK293 TRPC4beta/mu-opioid, DAMGO-evoked Fluo4 calcium flux; hits give low values | 0.39% of 300,000 active;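 active = B-score over 3 SD under the library average, no early fluorescence shift, positive overall ratio signal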
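System: stable TRPC4beta/mu-opioid receptor HEK293 cells; Dosing: single-point compound dosing; Measured by: Fluo4 Ca2+ flux fluorescence; Read-out basis: per-well B score of integrated baseline-normalized Fluo4 ratio.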
TRPC4 sel inh 2 – second selectivity test of TRPC6 inhibitors: effect on mouse TRPC4. HEK293 TRPC4/MOR, membrane potential dye fluorescence; channel activated by saturating DAMGO dose. inhibition, % at 10 µM. 42% of 920 active. shares compounds with TRPC6 inhibitor;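 active = compounds whose fluorescence signal differed from control wells by over 3 SD, either direction, in both duplicate plates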
TRPC4 spec – mouse TRPC4 off-target activity of TRPC6 inhibitors | shares compounds with TRPC6 inhibitor | HEK293 TRPC4/mu-opioid, membrane potential fluorescence | activity change, negative = inhibition, % at 10 µM | 61% of 920 active;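 active = rise or fall in signal beyond 3 SD of buffer-only wells in both replicate plates, either sign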;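 note: integrated kinetic ratio of fluorescence range over baseline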
HEK293 MPD ctr 2-1 – second check of TRPC6 inhibitor effects in parental HEK293 cells | parental HEK293 membrane potential dye fluorescence; maximal acetylcholine challenge after compound addition | shares compounds with TRPC6 inhibitor | 31% of 920 active | signal change vs control, % at 10 µM;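 active = membrane potential signal moving either way by over 3 SD of the maximum-effect control, in both duplicate plates, meaning non-specific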
HEK293 MPD ctr-1 – parental HEK293 nonspecific activity of TRPC6 inhibitors; AID 2780; 60% of 920 active; membrane potential signal change, % at 10 µM; parental HEK293 membrane potential dye fluorescence; shares compounds with TRPC6 inhibitor;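 active = membrane potential signal shifting up or down by more than 3 SD of buffer-only wells, on both duplicate plates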
HEK293 MPD ctr-2 – counter-screen for TRPC6 modulators: effect in parental HEK293 cells; shares compounds with TRPC6 inhibitor; membrane potential dye fluorescence; membrane potential signal change, % at 10 µM; 51% of 2,400 active; AID 488924;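 active = membrane potential signal moves up or down beyond 5 SD from buffer-only wells, on both duplicate plates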
HEK293 MPD ctr 2-2 – second check of TRPC6 modulator effects in parental HEK293 cells; 14% of 2,400 active; membrane potential dye fluorescence; after compound, maximal acetylcholine stimulation; inhibition, % at 10 µM; shares compounds with TRPC6 inhibitor;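 active = membrane potential signal drops by more than 5 SD from the mean control signal, in both duplicate plates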;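 note: plate controls were acetylcholine ECmax control wells for no effect and buffer only wells for full effect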
TRPC4 ctr mod – tests whether TRPC6 modulators also affect mouse TRPC4. shares compounds with TRPC6 inhibitor. HEK293 TRPC4/mu-opioid, membrane potential fluorescence. percent change from control (negative = decrease, positive = increase), % at 10 µM. 69% of 2,400 active. AID 488927;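 active = membrane potential signal moved up or down beyond 5 SD of buffer control wells, in both duplicate plates, actives on both sides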;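 note: plate controls were assay buffer wells for no effect and DAMGO maximal-effect wells for full effect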
TRPC4/MOR inh 2 – mouse TRPC4 off-target activity of TRPC6 modulators, second screen | shares compounds with TRPC6 inhibitor | HEK293 TRPC4/mu-opioid, membrane potential dye fluorescence; stimulated with maximal-effect DAMGO | inhibition, % at 10 µM | 55% of 2,400 active;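 active = drop in membrane potential signal beyond 5 SD of the control wells in both duplicate plates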;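 note: TRPC4 counter screen for TRPC6 hits run under conditions tuned for TRPC6 not TRPC4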
TRPC6 block conf – mouse TRPC6 inhibitor confirmation. shares compounds with TRPC6 inhibitor. HEK293-TRPC6, membrane potential dye, ACh-evoked depolarization. inhibition, % at 10 µM. 43% of 3,300 active. AID 488960;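 active = fluorescence ratio falls more than 5 SD below the full-stimulation control mean, in both duplicate runs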;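 note: integrated fluorescence ratio of peak minus minimum over baseline after agonist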
TRPC6 act confirm – mouse TRPC6 activator confirmation; activation, % at 10 µM; 11% of 2,800 active; shares compounds with TRPC6 inhibitor; HEK293-TRPC6 membrane potential dye fluorescence, FDSS;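 active = ratio signal rise beyond 5 SD above unstimulated control wells' mean, seen in both duplicate runs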;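 note: plate controls were buffer EC0 wells for no effect and acetylcholine ECmax response for full effect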
* = called active by the depositor; i = inactive; · = not tested or not shown.

SMILES	TRPC6 inhibitor	TRPC4 agonist	TRPC6 activator	TRPC4 potent	TRPC4 block	HEK293 MPD ctr-2	HEK293 MPD ctr 2-2	TRPC4 ctr mod	TRPC4/MOR inh 2	TRPC6 block conf	TRPC6 act confirm	others
Cc1cc(C)cc(N=Cc2[nH]c3ccc(Br)c(Cl)c3c2O)c1	i	i	36*	11*	i	i	i	i	i	i	i
CCN(CC)CCCNc1oc(-c2ccc(OC)c(OC)c2)nc1C#N	-6.4*	i	i	i	i	i	i	i	i	46%*	i
Cn1c(=O)c2c(nc(Cl)n2CC(=O)NC2(C#N)CCCCC2)n(C)c1=O	i	i	i	i	i	·	·	·	·	·	·
NC(=O)NC(=O)C(Nc1ccc2c(c1)CCC2)c1ccccc1 (stereo not given)	-7.2*	i	i	i	i	·	·	·	·	i	i	TRPC4 sel inh 2=i;TRPC4 spec=i;HEK293 MPD ctr 2-1=i;HEK293 MPD ctr-1=i
COc1ccc(-c2sc(Nc3ccccc3)n[n+]2-c2ccc(F)cc2)c(C)c1C	-5.4*	i	i	i	i	i	i	i	63%*	i	i
Cc1ccc(CNC(=O)C2CCCN2S(=O)(=O)c2ccc(Cl)cc2)cc1 (stereo not given)	-5.4*	i	i	i	i	i	i	i	i	i	i
Cc1nc(C(F)(F)F)ccc1C(=O)Nc1ccccc1N1CCOCC1	i	i	i	i	i	·	·	·	·	·	·
COc1ccc(N2CCN(C(=O)C(=O)c3c(C)[nH]c4ccccc34)CC2)cc1	i	i	i	i	i	·	·	·	·	·	·
O=c1c2cc(Cl)ccc2[nH]c(=S)n1Cc1cccs1	i	i	i	i	i	·	·	·	·	·	·
CCCCCCc1ccc(N2C[C@H](CCCCC)[C@@H](CC(=O)NCc3ccc(OC)cc3)C2=O)cc1	i	i	17*	i	i	472%*	i	84%*	i	i	95%*
c1ccc(-c2csc(Nc3cccnc3)n2)nc1	-6*	i	i	i	·	-84%*	i	-18%*	i	i	i
COc1ccc(C(=O)C2CCCN(Cc3c(O)cccc3OC)C2)cc1OC (stereo not given)	i	i	i	i	i	·	·	·	·	·	·
CC(/C=N/n1c(-c2cccnc2)n[nH]c1=S)=C\c1ccccc1	i	i	i	i	i	·	·	·	·	·	·
CCNC(=O)c1cc2c(=O)n3cccc(C)c3nc2n(Cc2ccc(C)cc2)c1=N	-6.1*	i	i	i	i	-146%*	i	-28%*	40%*	i	i
Nc1ccc(C(=O)N2CCN(S(=O)(=O)c3ccc(Cl)s3)CC2)cc1[N+](=O)[O-]	i	i	i	i	i	·	·	·	·	·	·
COc1ccc(-n2cc(CNCCCN3CCCC3=O)c(-c3ccccc3Cl)n2)cc1	i	i	i	i	i	·	·	·	·	·	·
O=C(CN1CCCC1)N1c2ccccc2Sc2ccc(Cl)cc21	-5.5*	i	i	i	i	96%*	i	14%*	47%*	60%*	·
c1ccc2c(N3CCCCC3)nc(N3CCCC3)nc2c1	i	i	i	i	i	·	·	·	·	·	·
OC(CNCc1ccc(Cl)cc1)COc1ccccc1 (stereo not given)	i	i	i	i	i	·	·	·	·	·	·
O=C1C=C(O)CC(c2ccc(Cl)cc2)C1 (stereo not given)	i	i	i	i	i	·	·	·	·	·	·
CN(C)CCCNc1oc(-c2cccc(Cl)c2)nc1C#N	-6.8*	i	i	i	i	·	·	·	·	i	i	TRPC4 sel inh 2=i;TRPC4 spec=i;HEK293 MPD ctr 2-1=i;HEK293 MPD ctr-1=i
Cc1nc2cc(NC(=O)c3ccc(S(=O)(=O)N(C)c4ccccc4)cc3)ccc2o1	i	i	i	i	i	·	·	·	·	·	·
CNC(=O)CC1C(=O)N(c2ccc(F)cc2)C(=S)N1NC(=O)c1ccc(Cl)cc1 (stereo not given)	-5.6*	i	i	i	i	i	i	i	i	i	i
Cc1ccc2nc(Cl)c(/C=N/Nc3nc(C)cc(C)n3)c(=O)n2c1	-8*	i	i	i	i	i	i	-24%*	i	i	i
CCCCOC(=O)c1ccc(NC(=O)C(=O)NCc2ccco2)cc1	i	i	i	i	i	·	·	·	·	·	·
CN1CCN(/N=C/c2nc(-c3ccc(Cl)cc3)n3ccccc23)CC1	-5.3*	i	i	i	i	-164%*	i	-36%*	40%*	i	i
CCOC(=O)C1=C(C)NC(C)=C(C(=O)OCC)C1c1sccc1C	-5.4*	i	i	i	i	i	i	i	40%*	i	i
Cc1ccccc1NC(=S)NCc1cccn1C	i	i	i	i	i	·	·	·	·	·	·
CC(C)(c1ccccc1)c1ccc(OCCCNCCO)cc1	i	i	i	i	-6*	·	·	·	·	·	·
CCC(C)n1c(=N)c(C#N)cc2c(=O)n3cc(C)ccc3nc21 (stereo not given)	-6.9*	i	i	i	i	i	i	i	i	i	i
